The record followed here is publication PMC7384665 (Bioorganic & medicinal chemistry, 2020).

Read-outs that look alike come from different tables or passages of the source.

The subject of test [1] is RPMI-8226 myeloma cells. Put plainly: H-Ras immunoblot. Type of test: cell-based. The conditions noted are these: RPMI-8226 cells, 48 h. (In general: In western blotting, separated proteins are transferred to a membrane and probed.)
In a further test the target is Recombinant GGTase I (Rattus norvegicus, UniProt P53610+Q04631). Put plainly: GGTase I enzyme assay. Type of test: biochemical. Summed up: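 Recombinant GGTase I activity measured by a modified Temple et al. method, with dansyl-peptide substrates (dansyl-GCVLS and dansyl-GCVLL listed for the FTase/GGTase I assays); fluorescence change followed over time on a microplate reader. Test compound run in duplicate at multiple concentrations, three independent experiments; IC50 obtained from concentration-response curves.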

For test [2], the system named is RPMI-8226 myeloma cells. Put plainly: Cellular assays: Rap1a immunoblot and intracellular lambda light chain ELISA. Type of test: cell-based.
The next test has as its target Recombinant FTase (Rattus norvegicus, UniProt Q02293+Q04631). Put plainly: FTase enzyme assay. The conditions noted are these: for FTase inhibitory activity: concentrations as high as 100 μM, data not shown. It is filed as biochemical.
The mark [3] stands for this setting: concentrations as high as 100 μM, data not shown.

Chain of Recombinant FTase (Q02293 whole entry, one chain of several): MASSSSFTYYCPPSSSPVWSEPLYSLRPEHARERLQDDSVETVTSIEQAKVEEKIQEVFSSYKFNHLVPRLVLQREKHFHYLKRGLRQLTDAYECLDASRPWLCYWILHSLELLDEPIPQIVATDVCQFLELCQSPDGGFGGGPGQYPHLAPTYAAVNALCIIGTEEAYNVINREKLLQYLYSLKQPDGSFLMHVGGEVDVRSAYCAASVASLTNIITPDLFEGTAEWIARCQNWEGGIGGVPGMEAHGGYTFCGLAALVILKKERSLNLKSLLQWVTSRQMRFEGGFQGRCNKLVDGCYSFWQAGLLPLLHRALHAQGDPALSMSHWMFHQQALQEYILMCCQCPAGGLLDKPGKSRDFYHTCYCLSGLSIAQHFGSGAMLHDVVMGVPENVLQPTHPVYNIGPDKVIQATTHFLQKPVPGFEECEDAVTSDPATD
Chain of Recombinant GGTase I (P53610 whole entry, one chain of several): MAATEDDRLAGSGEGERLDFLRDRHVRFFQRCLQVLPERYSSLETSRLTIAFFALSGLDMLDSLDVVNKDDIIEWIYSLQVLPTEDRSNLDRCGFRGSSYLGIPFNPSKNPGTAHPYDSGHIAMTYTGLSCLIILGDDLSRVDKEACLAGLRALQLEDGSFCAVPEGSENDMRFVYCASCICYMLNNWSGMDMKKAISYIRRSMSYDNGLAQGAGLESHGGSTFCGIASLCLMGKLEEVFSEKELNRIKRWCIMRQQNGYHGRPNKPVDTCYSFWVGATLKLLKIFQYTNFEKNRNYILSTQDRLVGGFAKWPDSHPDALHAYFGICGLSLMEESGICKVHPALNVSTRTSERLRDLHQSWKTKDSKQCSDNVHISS

On to `CC(C)=CCC/C(C)=C\CC(=O)NCCC(P(=O)([O-])[O-])P(=O)([O-])[O-].[Na+].[Na+].[Na+].[Na+]` [Compound 2g, Disodium (1-[bis(sodiooxy)phosphoryl]-3-[(3Z)-4,8-dimethylnona-3,7-dienamido]propyl)phosphonate], for which, in the test with RPMI-8226 myeloma cells [1], the “Effect on H-Ras farnesylation (prenylation)” value (from here on “Effect on H-Ras farnesylation”) was “None of these compounds (2g, 2h, 2i, 2e, 2d) disrupted H-Ras farnesylation”. Also, the “GGTase I inhibitory activity” value at Recombinant GGTase I (setting [3]) is “no inhibitory activity was observed”. Moreover, the “Fold increase in GGDPS inhibitor activity with respect to 2c” value in the test on RPMI-8226 myeloma cells [2] (Figure 3B, Rap1a immunoblot) turned out to be 10 fold. For the same compound, the FTase inhibitory activity result at Recombinant FTase is on record as “no inhibitory activity was observed”.
As for `CC(C)=CCC/C(C)=C\CCC(=O)NCCC(P(=O)([O-])[O-])P(=O)([O-])[O-].[Na+].[Na+].[Na+].[Na+]` [Compound 2i, Disodium (1-[bis(sodiooxy)phosphoryl]-3-[(4Z)-5,9-dimethyldeca-4,8-dienamido]propyl)phosphonate], the “Effect on H-Ras farnesylation” value with RPMI-8226 myeloma cells [1] is “None of these compounds (2g, 2h, 2i, 2e, 2d) disrupted H-Ras farnesylation”. In addition, on Recombinant GGTase I (setting [3]), the “GGTase I inhibitory activity” value is “no inhibitory activity was observed”. Besides, the “Times less potent than triazole 1” value in the test with RPMI-8226 myeloma cells [2] (by LEC) is “approximately 17 times”. Further, the FTase inhibitory activity result at Recombinant FTase is given as “no inhibitory activity was observed”.
`CC(C)=CCC/C(C)=C/C(=O)NCCC(P(=O)([O-])[O-])P(=O)([O-])[O-].[Na+].[Na+].[Na+].[Na+]` [Compound 2b, Disodium (1-[bis(sodiooxy)phosphoryl]-3-[(2E)-3,7-dimethylocta-2,6-dienamido]propyl)phosphonate]: in the test with RPMI-8226 myeloma cells [1], the “Effect on H-Ras farnesylation” value is “disrupted H-Ras farnesylation”. The “GGTase I inhibitory activity” value at Recombinant GGTase I was “no inhibitory activity”.
As to `CC(C)=CCC[C@H](C)CC(=O)NCCC(P(=O)([O-])[O-])P(=O)([O-])[O-].[Na+].[Na+].[Na+].[Na+]` [Compound 2d, Disodium (1-[bis(sodiooxy)phosphoryl]-3-[(3S)-3,7-dimethyloct-6-enamido]propyl)phosphonate], the “Effect on H-Ras farnesylation” value with RPMI-8226 myeloma cells [1] is “None of these compounds (2g, 2h, 2i, 2e, 2d) disrupted H-Ras farnesylation”. The “GGTase I inhibitory activity” value on Recombinant GGTase I (setting [3]) is “no inhibitory activity was observed”. Besides, the FTase inhibitory activity entry on Recombinant FTase is given as “no inhibitory activity was observed”.
Regarding `CC(C)=CCC/C(C)=C/CCC(=O)NCCC(P(=O)([O-])[O-])P(=O)([O-])[O-].[Na+].[Na+].[Na+].[Na+]` [Compound 2h, Disodium (1-[bis(sodiooxy)phosphoryl]-3-[(4E)-5,9-dimethyldeca-4,8-dienamido]propyl)phosphonate], in the test with RPMI-8226 myeloma cells [1], the “Effect on H-Ras farnesylation” value was “None of these compounds (2g, 2h, 2i, 2e, 2d) disrupted H-Ras farnesylation”. Further, at Recombinant GGTase I (setting [3]), the “GGTase I inhibitory activity” value is recorded as “no inhibitory activity was observed”. Besides, on Recombinant FTase, the FTase inhibitory activity result is “no inhibitory activity was observed”.
On to `CC(C)=CCCC(=O)NCCC(P(=O)([O-])[O-])P(=O)([O-])[O-].[Na+].[Na+].[Na+].[Na+]` [Compound 2j, Disodium (1-[bis(sodiooxy)phosphoryl]-3-(5-methylhex-4-enamido)propyl)phosphonate], for which the “Effect on H-Ras farnesylation” value with RPMI-8226 myeloma cells [1] is listed as “lack of effect”.
As to `CC(C)=CCC[C@@H](C)CC(=O)NCCC(P(=O)([O-])[O-])P(=O)([O-])[O-].[Na+].[Na+].[Na+].[Na+]` [Compound 2e, Disodium (1-[bis(sodiooxy)phosphoryl]-3-[(3R)-3,7-dimethyloct-6-enamido]propyl)phosphonate], the “Effect on H-Ras farnesylation” value with RPMI-8226 myeloma cells [1] is given as “None of these compounds (2g, 2h, 2i, 2e, 2d) disrupted H-Ras farnesylation”. Also, the “GGTase I inhibitory activity” value at Recombinant GGTase I (setting [3]) is recorded as “no inhibitory activity was observed”. Moreover, the “Fold more potent than S-isomer 2d” value with RPMI-8226 myeloma cells [2] (cellular assays) was 10 fold. Moreover, the FTase inhibitory activity result on Recombinant FTase is on record as “no inhibitory activity was observed”.
Consider `CC(C)=CCC/C(C)=C\C(=O)NCCC(P(=O)(O)O)P(=O)(O)O` [Compound 2c], for which the inhibition at 100 µM on Recombinant FTase (read-out: FTase inhibitory activity) was under 30%.
